Assay results published in ChEMBL document CHEMBL1121751, “Inhibition of thymidylate synthetase by 5-alkynyl-2'-deoxyuridylates” (J Med Chem, 1981).
Values belong to the compound of their own block, whether it stands above or below them. The source made the active and inactive calls. The calls are words filed in the database; no cut-off is given here.

Columns and labels:
[1] = Compound was tested for cytotoxicity towards (Wild-type and TK-) S49 cells at 0.1 mM; Not cytotoxic; format: cell-based; details: mouse, s49, 100 µM
Thymidylate synthase = biological target: T1, Thymidylate synthase (Lactobacillus casei, UniProt P00469); experiment: The compound was evaluated for the inhibition of dTMP synthetase from Lactobacillus casei; set-up: species or system Lacticaseibacillus casei
T1 sequence (P00469 whole entry): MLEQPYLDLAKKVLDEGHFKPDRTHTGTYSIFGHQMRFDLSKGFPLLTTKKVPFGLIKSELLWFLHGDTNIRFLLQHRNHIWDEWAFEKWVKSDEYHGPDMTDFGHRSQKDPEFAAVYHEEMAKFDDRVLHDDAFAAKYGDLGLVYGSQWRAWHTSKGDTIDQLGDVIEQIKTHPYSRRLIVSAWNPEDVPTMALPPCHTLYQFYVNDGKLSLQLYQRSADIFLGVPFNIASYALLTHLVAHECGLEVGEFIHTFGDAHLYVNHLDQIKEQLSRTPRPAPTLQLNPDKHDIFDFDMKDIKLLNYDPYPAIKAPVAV
Method in brief: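 dTMP synthetase came from a methotrexate-resistant strain of Lactobacillus casei and was purified. Activity was measured by a reported procedure in standard assay buffer. For time-dependent inactivation, enzyme was preincubated with nucleotide, with or without 0.1 mM CH₂-H₄folate, for up to 2 h. Aliquots were then diluted 10-fold into buffer containing 0.84 mM dUMP and 0.1 mM CH₂-H₄folate, and initial velocity was recorded.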

[2] = Effective concentration to inhibit the growth of Wild-type S49 cells; format: functional, cell-based; details: Mus musculus
Method in brief: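 Growth-inhibition assay run by a previously reported procedure on wild-type S49 cells, with a thymidine kinase-deficient S49/TK⁻ line tested alongside. The 5-alkynyl-2'-deoxyuridine nucleosides were tested up to 0.1 mM. EC₅₀ is the concentration giving half-maximal growth inhibition.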

Mus musculus = species on record: Mus musculus; experiment: Effect on mutant line lacking dThd kinase (S49/TK at 0.1 mM; No effect; format: functional
[3] = Compound was tested for cytotoxicity against Wild-type S49 cells; format: functional, cell-based; details: Mus musculus

SMILES: O=c1[nH]c(=O)n([C@H]2C[C@H](O)[C@@H](CO)O2)cc1C#Cc1ccccc1
Cytotoxicity [1]: Non-toxic

Ki (Thymidylate synthase): 200 nM
SMILES: O=c1[nH]c(=O)n([C@H]2C[C@H](O)[C@@H](COP(=O)(O)O)O2)cc1Cl

SMILES: C#Cc1cn([C@H]2C[C@H](O)[C@@H](COP(=O)(O)O)O2)c(=O)[nH]c1=O
Ki (Thymidylate synthase): 100 nM

SMILES: O=c1[nH]c(=O)n([C@H]2C[C@H](O)[C@@H](CO)O2)cc1C#CCO
Cytotoxicity [1]: Non-toxic

SMILES: O=c1[nH]c(=O)n([C@H]2C[C@H](O)[C@@H](COP(=O)(O)O)O2)cc1C#CCO
Ki (Thymidylate synthase): 3000 nM

Ki (Thymidylate synthase): 2600 nM
SMILES: CCCCC#Cc1cn([C@H]2C[C@H](O)[C@@H](COP(=O)(O)O)O2)c(=O)[nH]c1=O

Ki (Thymidylate synthase): 1900 nM
SMILES: O=c1[nH]c(=O)n([C@H]2C[C@H](O)[C@@H](COP(=O)(O)O)O2)cc1C#CCCO

SMILES: CCCCC#Cc1cn([C@H]2C[C@H](O)[C@@H](CO)O2)c(=O)[nH]c1=O
Cytotoxicity [1]: Non-toxic

SMILES: C#Cc1cn([C@H]2C[C@H](O)[C@@H](CO)O2)c(=O)[nH]c1=O
EC50 [2]: 120 nM | Effect (Mus musculus): inactive

Effect (Mus musculus): inactive
SMILES: O=c1[nH]c(=O)n([C@H]2C[C@H](O)[C@@H](CO)O2)cc1C#CCCO
EC50 [3]: 70000 nM

Ki (Thymidylate synthase): 2000 nM
SMILES: O=c1[nH]c(=O)n([C@H]2C[C@H](O)[C@@H](COP(=O)(O)O)O2)cc1C#Cc1ccccc1
